Source: PubChem BioAssay
TAAR1 agonist: agonists of human TAAR1 | Q96RJ0 | 360,000 compounds, 0.99% hits | CHO RD-HGA16 TAAR1, Fluo-8 calcium fluorescence; vehicle wells 0%, saturating PEA agonist 100% | activation, % at 3 µM;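 active means activation above the mean activation of all test compounds in the run plus 3 SD, cut at about 38% in these data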
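Benchmarks: low control DMSO, high control PEA (EC100); System: CHO RD-HGA16 cells carrying human TAAR1 plus Gα16; Detection: Fluo-8 fluorescence, 5 s baseline then 140 s kinetic read; Schedule: 17-24 h plating, Fluo-8 75 min 37 °C, 30 min RT; Read-out basis: % activation from peak over basal fluorescence ratio, DMSO-to-PEA scaled.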
OX1R antag-1: antagonists of human orexin 1 receptor (OX1R) | O43613 | OX1R-expressing cells, FRET antagonist read-out | inhibition, % at 6.6 µM | 330,000 compounds, 1.8% hits; in the data active means inhibition mostly above about 38%, no sharp cut-off; inactive means mostly below about 40%
Target sequence (O43613 whole entry, looked up): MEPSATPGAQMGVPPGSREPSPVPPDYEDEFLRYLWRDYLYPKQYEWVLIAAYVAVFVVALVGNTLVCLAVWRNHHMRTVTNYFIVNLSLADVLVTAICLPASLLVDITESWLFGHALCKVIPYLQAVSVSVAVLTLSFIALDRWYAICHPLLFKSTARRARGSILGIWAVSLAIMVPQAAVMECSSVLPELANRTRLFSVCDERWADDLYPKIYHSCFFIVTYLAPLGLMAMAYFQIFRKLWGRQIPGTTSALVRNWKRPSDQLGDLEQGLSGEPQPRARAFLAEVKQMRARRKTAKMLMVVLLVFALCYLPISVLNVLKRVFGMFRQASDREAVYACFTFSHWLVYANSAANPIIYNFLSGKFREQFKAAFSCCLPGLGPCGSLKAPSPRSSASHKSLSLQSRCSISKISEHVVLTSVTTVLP
TAAR1 antag: antagonists of human TAAR1 | inhibition, % at 3 µM | 360,000 compounds, 1.5% hits | Q96RJ0 | CHO RD-HGA16 TAAR1, Fluo-8 calcium fluorescence, antagonist;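 active means inhibition above a per-plate cutoff, the mean inhibition of test compounds on that plate plus 3 SD, cut at about 49% in these data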
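Test system: RD-HGA16 CHO cells with stable hTAAR1 and Gα16 / Probe or stimulus: EC80 β-phenethylamine stimulus / Times: seeding 17-24 h prior, 75-min 37 °C, 30-min RT dye loading / Detection: Fluo-8 calcium-sensitive fluorescence / Read-out basis: % inhibition scaled between DMSO and EC80 PEA controls / Repeats: singlicate, one well per test compound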
OX1R antag-2: antagonists of human orexin 1 receptor. inhibition, % at 5 µM. CHO/OX1R cells, Fluo-8 calcium fluorescence, orexin A. 330,000 compounds, 0.43% hits;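 active means inhibition above its plate's threshold, mean inhibition of all tested compounds on the plate plus 3 SD, cut at about 37% in these data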
CHO parental Ca: counter-screen for OX1R antagonists: effect in parental CHO cells. 330,000 compounds, 0.63% hits. inhibition, % at 5.6 µM. parental CHO-K1, ATP-induced calcium, Fluo-8 fluorescence;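 active means inhibition above that plate's mean sample inhibition plus 3 SD, cut at about 26% in these data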
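Assay system – parental CHO cells · Reagent – ATP stimulus · Detection – intracellular calcium via Fluo-8 no-wash fluorescent dye · Evaluation – percent inhibition of ATP-evoked calcium rise, normalized to controls · Controls – ATP wells versus no-ATP DMSO wells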
GPR7 antagonist: blocks human GPR7 receptor signaling; 290,000 compounds, 1.1% hits; inhibition, % at 4.4 µM; GPR7-expressing cells, fluorescence antagonist assay; P48145; in the data active means inhibition above about 16%, passing the limit was not always enough;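 further: cells stimulated with the agonist NPW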
Target sequence (P48145 whole entry, looked up): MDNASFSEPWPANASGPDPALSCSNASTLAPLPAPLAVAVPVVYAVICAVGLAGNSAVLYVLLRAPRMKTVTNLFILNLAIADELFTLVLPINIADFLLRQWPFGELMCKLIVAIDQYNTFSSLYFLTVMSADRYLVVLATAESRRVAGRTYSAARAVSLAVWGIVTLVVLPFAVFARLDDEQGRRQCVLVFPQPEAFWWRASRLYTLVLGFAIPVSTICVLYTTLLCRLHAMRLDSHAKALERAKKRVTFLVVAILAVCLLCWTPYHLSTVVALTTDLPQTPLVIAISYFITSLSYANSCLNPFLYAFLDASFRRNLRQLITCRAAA
OX1R HTRF confirm: OX1R (human) antagonism, HTRF confirmed | inhibition, % at 6.6 µM | OX1R-expressing cells, HTRF antagonist assay | 1,800 compounds, 49% hits | shares compounds with OX1R antag-1 | AID 492964; in the data active means inhibition above about 55%;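 further: CHO cells expressing OX1R stimulated with orexin A at about EC80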
CHO-K1 HTRF: signal in parental CHO-K1 cells, OX1R antagonist counter-screen. shares compounds with OX1R antag-1. HTRF counterscreen. inhibition, % at 6.6 µM. 1,800 compounds, 48% hits; in the data active means inhibition above about 17%
nonsel antag count: nonselective antagonist in TAAR1 antagonist counter-screen; shares compounds with TAAR1 antag; counterscreen cell line, calcium fluorescence, antagonist mode; inhibition, % at 3 µM; 2,400 compounds, 77% hits; in the data active means inhibition above about 22%;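 further: CHO-Ga16 host cells stimulated with ATP at an EC80 level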
TAAR1 antag conf: confirmation of human TAAR1 antagonists; shares compounds with TAAR1 antag; TAAR1-expressing cells, fluorescence antagonist read-out; inhibition, % at 3 µM; 2,400 compounds, 40% hits; AID 651785; in the data active means inhibition above about 49%;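 further: CHO-Ga16 host cells challenged with agonist PEA near its EC80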
Ga16 nonsel ag: nonselective Ga16 agonism, counter-screen; AID 651953; shares compounds with TAAR1 antag; activation, % at 3 µM; Ga16-expressing cells, calcium fluorescence, agonist counterscreen; 2,400 compounds, 18% hits; in the data active means activation above about 12%
TAAR1 ag counter: TAAR1 agonism, antagonist counter-screen | shares compounds with TAAR1 antag | hTAAR1 cell line, fluorescence activation, agonist mode | activation, % at 3 µM | 2,400 compounds, 2% hits | AID 651955; in the data active means activation above about 37%;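 further: CHO cells stably expressing TAAR1 with calcium dye readout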
Large screens that a line does not name were inactive (follow-up assays come after a bar, where shown). Sampled rows, rich in hits. Any-hit rate of the full collection: about 4.6%.

Cc1cccc(NC(=O)c2ccc([N+](=O)[O-])o2)n1	OX1R antag-1 97 | OX1R HTRF confirm inactive | CHO-K1 HTRF 64
C/C(=N\NC(=O)c1cc([N+](=O)[O-])cc([N+](=O)[O-])c1)c1ccco1	OX1R antag-1 81 | OX1R HTRF confirm 56 | CHO-K1 HTRF 89
CCN(CCCNC(=O)C1CCN(S(=O)(=O)c2cccc3nonc23)CC1)Cc1ccccc1	OX1R antag-1 92 | OX1R HTRF confirm inactive | CHO-K1 HTRF 44
COc1cc(N)c(Cc2nccc3cc(OC)c(OC)cc23)cc1OC	none
CCOC(=O)c1ccc2[nH]c(C)c(C)c2c1	OX1R antag-1 93 | OX1R HTRF confirm 66 | CHO-K1 HTRF inactive
CC1CCCN(S(=O)(=O)c2ccc3c(c2)c(=O)nc2ccc(Cl)cn23)C1 (stereo not given)	none
COC(=O)c1sc(NC(=O)c2ccc([N+](=O)[O-])o2)c(C#N)c1C	OX1R antag-1 92 | OX1R HTRF confirm 64 | CHO-K1 HTRF 30
COc1cccc(Oc2c(C)oc3c(CN4CCCC4)c(O)ccc3c2=O)c1	none
COc1ccc(/C=C/C(=O)OCC(=O)NCCc2ccccc2)c(OC)c1	none (no result: GPR7 antagonist)
CC(=Nc1ccccc1)C1=C(O)C(Cc2ccc(O)cc2)NC1=O (stereo not given)	none (no result: OX1R antag-1, OX1R antag-2, CHO parental Ca, GPR7 antagonist)
O=C(Nc1nncs1)C12CC3CC(CC(Cl)(C3)C1)C2	none (no result: OX1R antag-1, OX1R antag-2, CHO parental Ca)
CCOc1ccc(NC2OCC(O)C(O)C2O)c([N+](=O)[O-])c1 (stereo not given)	OX1R antag-1 82 | OX1R HTRF confirm inactive | CHO-K1 HTRF 31
CC1CC(=O)NN=C1c1ccc(N)c([N+](=O)[O-])c1 (stereo not given)	OX1R antag-1 83 | OX1R HTRF confirm inactive | CHO-K1 HTRF 29
c1ccc2nc3c(nc2c1)[nH]c1ccccc13	OX1R antag-1 82 | OX1R HTRF confirm 72 | CHO-K1 HTRF inactive
COc1ccc(C(=O)N2CCOC2CNC(=O)C(=O)NCCc2ccccc2OC)cc1 (stereo not given)	none
COc1cc(C)c(NC(=O)c2cc(C3CC3)nc3c2cnn3C(C)C)cc1OC	none (no result: GPR7 antagonist)
COc1cccc2c1C(=O)C=C(C)C2=O	OX1R antag-1 124 | OX1R HTRF confirm 72 | CHO-K1 HTRF 92
CC1=C(C#N)C(c2cccnc2)C2=C(N1)c1ccccc1C2=O (stereo not given)	OX1R antag-1 96 | OX1R HTRF confirm inactive | CHO-K1 HTRF inactive
CC(C(=O)NC1CCCC1)n1c(-c2ccccn2)nc2ccccc21 (stereo not given)	none (no result: OX1R antag-1, OX1R antag-2, CHO parental Ca, GPR7 antagonist)
CCn1c(/C=C2/C(=O)N(C)c3ccccc32)nc2ccccc2c1=O	OX1R antag-1 86 | OX1R HTRF confirm inactive | CHO-K1 HTRF inactive
O=C(OCn1nnc2ccccc2c1=O)C1CCCCC1	none
CCOC(=O)c1cccc(OCC(O)CNCCOc2ccccc2F)c1 (stereo not given)	none
O=C(NC(Nc1ccccn1)C(Cl)(Cl)Cl)c1ccccc1 (stereo not given)	none
COc1ccc(CNC(=O)CCNS(=O)(=O)c2cc(Br)cnc2N)cc1	none (no result: TAAR1 agonist, TAAR1 antag)
O=C(Nc1cccnc1)c1cccc(S(=O)(=O)Nc2ccccc2F)c1	none (no result: OX1R antag-1, OX1R antag-2, CHO parental Ca, GPR7 antagonist)
COc1cccc2oc3cc(C#Cc4ccccn4)ccc3c(=O)c12	OX1R antag-1 79 | OX1R HTRF confirm 64 | CHO-K1 HTRF inactive
CCOC(=O)c1c(C)[nH]c(C(=O)OCC(=O)Nc2sccc2C(N)=O)c1C	OX1R antag-1 99, TAAR1 antag 72 (no result: GPR7 antagonist) | OX1R HTRF confirm 64 | CHO-K1 HTRF inactive | nonsel antag count 39 | TAAR1 antag conf 53 | Ga16 nonsel ag 17 | TAAR1 ag counter inactive
CCN1C(=O)C(=O)N(CC(=O)c2[nH]c(C)c(C(C)=O)c2C)C1=O	none (no result: GPR7 antagonist)
COc1cccc(/C=C2\Oc3ccc(O)cc3C2=O)c1O	OX1R antag-1 95 | OX1R HTRF confirm 93 | CHO-K1 HTRF inactive
Cc1ccc(NC(=O)CSc2nnc(-c3ccco3)o2)cc1	OX1R antag-1 99 | OX1R HTRF confirm inactive | CHO-K1 HTRF inactive
O=C(CN1C(=O)S/C(=C/c2cccnc2)C1=O)N1CCOCC1	OX1R antag-1 112 | OX1R HTRF confirm inactive | CHO-K1 HTRF 72
CCN(CC)C(=O)CSc1nnc(-c2c[nH]c3ccccc23)o1	OX1R antag-1 78 | OX1R HTRF confirm inactive | CHO-K1 HTRF inactive
CCc1cc2c(=O)c(-c3nc(C)cs3)coc2cc1O	OX1R antag-1 82 | OX1R HTRF confirm 78 | CHO-K1 HTRF inactive
O=[n+]1c2c(n([O-])c3cc(F)ccc31)CCCC2	OX1R antag-1 82 | OX1R HTRF confirm inactive | CHO-K1 HTRF 54
C=CCNc1nnc(Sc2ncccc2[N+](=O)[O-])s1	OX1R antag-1 91 | OX1R HTRF confirm inactive | CHO-K1 HTRF 33
O=C(Nc1nccs1)[C@@H]1CCCN1S(=O)(=O)c1ccccc1F	none (no result: OX1R antag-1, OX1R antag-2, CHO parental Ca, GPR7 antagonist)
Cc1cccc2cc3c(N)c(C(=O)Nc4ccc(N5CCOCC5)cc4)sc3nc12	none
COc1cc(OC)c2cc(C(=O)N/N=C/c3cccc(OC)c3O)[nH]c2c1	OX1R antag-1 77 | OX1R HTRF confirm 72 | CHO-K1 HTRF inactive
COc1ccc2nc(N(Cc3ccccc3)C(=O)CCNC(C)=O)sc2c1	none
CCOC(=O)c1c(C)oc2c1c(C(c1cccnc1)N1CCCCC1)c(O)c1ccccc12 (stereo not given)	OX1R antag-1 95 | OX1R HTRF confirm inactive | CHO-K1 HTRF inactive
COc1ccc(CCn2c(=N)c(S(=O)(=O)c3ccccc3)cc3c(=O)n4ccccc4nc32)cc1	none
COc1ccc(NC(=O)Nc2ccc(F)c(Cl)c2)cc1	none
